Assay outcomes (PubChem BioAssay)
DENV2 CPE: inhibitors of DENV2 cytopathic effect, primary screen, cell-based, plate reader, single concentration. 1.7% of 350,000 active. DENV2-infected cells, cytopathic effect rescue. AID 651640, 2012. CPE inhibition, % at 9.99 µM; in the data active = CPE inhibition above about 20%, passing the limit was not always enough; inconclusive = no clear call, values can overlap the other calls; tested in BHK-21 cells
E-selectin induc: E-selectin induction in HUVECs, primary screen, imaging, HUVEC, immunofluorescence imaging, single point; activation, % at 7.58 µM; P16581; normalized: neutral wells 0, TNF-alpha wells 100; 0.37% of 260,000 active; AID 686992, 2013;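 active = mean E-selectin-positive cell signal at least 10% of the positive control, reached in at least 60% of replicates, without over 20% cell loss; inconclusive = no rule given, readout overlaps actives, possibly toxicity-flagged; inactive = the rest, including those meeting only one limit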
Target sequence (P16581 whole entry, looked up): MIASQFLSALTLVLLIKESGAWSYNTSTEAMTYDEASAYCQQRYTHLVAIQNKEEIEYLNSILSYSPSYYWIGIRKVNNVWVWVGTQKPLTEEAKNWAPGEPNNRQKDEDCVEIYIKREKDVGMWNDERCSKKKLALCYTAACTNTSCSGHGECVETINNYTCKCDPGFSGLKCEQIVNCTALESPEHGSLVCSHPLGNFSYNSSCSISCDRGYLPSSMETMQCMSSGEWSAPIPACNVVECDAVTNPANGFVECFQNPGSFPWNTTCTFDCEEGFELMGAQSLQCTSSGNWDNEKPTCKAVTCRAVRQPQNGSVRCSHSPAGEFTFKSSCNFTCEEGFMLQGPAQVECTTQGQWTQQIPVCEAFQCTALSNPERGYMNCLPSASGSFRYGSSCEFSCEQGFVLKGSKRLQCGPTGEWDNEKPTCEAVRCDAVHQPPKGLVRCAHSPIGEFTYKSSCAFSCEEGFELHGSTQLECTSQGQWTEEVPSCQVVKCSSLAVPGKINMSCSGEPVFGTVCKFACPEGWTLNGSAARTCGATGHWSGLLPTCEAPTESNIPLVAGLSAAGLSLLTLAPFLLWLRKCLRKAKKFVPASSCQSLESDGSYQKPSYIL
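assay system = HUVEC, human umbilical vein endothelial cells | input = 3,000 HUVEC seeded per well | medium = EGM-2 growth medium on 0.1% gelatin-coated wells | dosing = one compound dose added by pin transfer | signal = immunofluorescence imaging | read-out basis = % PE-positive cells | control set = TNF-alpha, DMSO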
FGF22 binding: binders of human FGF22 protein, primary screen, FGF22 synaptogenesis inhibitor project, biophysical, thermal shift, single point; Fibroblast growth factor 22 (Homo sapiens), Q9HCT0; recombinant FGF22 thermal shift, SYPRO orange fluorescence; percent of sucrose octasulfate shift, DMSO zero; activity (Tm shift, normalised), % at 9.99 µM; 1.5% of 340,000 active; AID 651658, 2012;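 active = mean Tm shift, scaled 0 neutral to 100 positive control, at about 1.3% or above, every replicate too, limit read from the data; inconclusive = no clear call, values can overlap the other calls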
Target sequence (Q9HCT0 whole entry, looked up): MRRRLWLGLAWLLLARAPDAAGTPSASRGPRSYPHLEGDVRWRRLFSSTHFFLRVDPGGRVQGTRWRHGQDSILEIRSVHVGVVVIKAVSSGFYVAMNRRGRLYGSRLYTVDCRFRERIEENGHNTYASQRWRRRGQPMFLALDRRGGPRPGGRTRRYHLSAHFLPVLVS
Xi reactivation: activators of inactive X chromosome reactivation, primary screen, imaging, XiGFP fibroblasts, GFP high-content imaging, set 2; XiGFP mouse fibroblasts, % GFP-positive cells imaging, 3 d; cells co-treated with 5-aza-dC sensitizer; scaled so ellipticine positive control = 100%; activation, % at 7.58 µM; 0.055% of 360,000 active; AID 743238, 2013;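 active = mean normalized replicate activation at least 10% and every replicate at or above 10%; inconclusive = only one of the two criteria met; inactive = mean below 10% and not all replicates reach 10%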
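Schedule: 3 d treatment, 15 min room-temperature fixation; system: 68-5-11 XiGFP fibroblast line; buffer or medium: DMEM plus 5-aza-dC sensitizer; control set: ellipticine 6 µM positive control; compound: one concentration, pinned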
PglD DTNB: C. jejuni PglD acetyltransferase inhibitors, primary screen, biochemical, DTNB colorimetric, single point; UDP-N-acetylbacillosamine N-acetyltransferase PglD (Campylobacter jejuni); purified PglD enzyme, DTNB colorimetric CoA detection; inhibition, % at 12.5 µM; 0.098% of 360,000 active; AID 602405, 2012; in the data active = inhibition above about 16%, passing the limit was not always enough; inconclusive = no clear call, values can overlap the other calls
Statin myotox sup: suppressors of statin myotoxicity in C2C12 myotubes, primary screen, cell-based, single point, plate reader | C2C12 myotubes + simvastatin, ATP luminescence, 48 h; scaled: DMSO 0, geranylgeraniol control 100 | rescue of ATP level, % at 7.49 µM | 0.78% of 330,000 active | AID 602340, 2012;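 active = mean ATP rescue above about 67%, or every replicate alone reaching that limit, limit read from the data, passing the limit was not always enough; inconclusive = no clear call, values can overlap the other calls; inactive = mean under the limit and some replicate under it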;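 note: myotubes were challenged with 10 µM simvastatin during compound exposure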
Large screens that a line does not name were inactive. Shown are actives, neighbours in structure and some others; about 3.3% of the full set was active somewhere.

C[C@H]1CCCCO[C@H](CN(C)C(=O)Nc2ccc(F)cc2)[C@@H](C)CN([C@@H](C)CO)C(=O)c2cc(NS(=O)(=O)c3ccccc3)ccc2O1	DENV2 CPE 53 (no result: Statin myotox sup)
COc1cc(SC)ccc1C(=O)NC1CCCCC1	Statin myotox sup 81 (no result: DENV2 CPE, E-selectin induc, FGF22 binding, Xi reactivation)
C[C@H]1CN([C@@H](C)CO)C(=O)Cc2cc(NC(=O)Nc3ccccc3)ccc2O[C@@H]1CN(C)C(=O)Nc1ccc(F)cc1	none
CC(=O)C[C@@H](O)CC(=O)[C@@H]1OC(=O)CCCCCCc2ccccc21	Statin myotox sup 112
N#C[C@@H]1[C@@H](c2ccc(-c3cncnc3)cc2)[C@H](CO)N1C(=O)C1CCCC1	DENV2 CPE 23
C[C@H]1CCCCO[C@H](CN(C)CC2CCCCC2)[C@@H](C)CN([C@@H](C)CO)C(=O)c2cc(NC(=O)CCC(F)(F)F)ccc2O1	none (no result: Statin myotox sup)
C[C@H](CO)N1C[C@H](C)[C@H](CN(C)CC2CCCCC2)OCCCC[C@H](C)Oc2ccc(NC(=O)CCC(F)(F)F)cc2C1=O	none (no result: Statin myotox sup)
CCOc1ccccc1OCCOCCOc1c(Cl)cccc1Cl	none (no result: DENV2 CPE, FGF22 binding, PglD DTNB, Statin myotox sup)
CCS(=O)(=O)Nc1ccc2c(c1)C(=O)N(C)C[C@@H](OC)[C@@H](C)CN(Cc1nccs1)[C@H](C)CO2	none (no result: DENV2 CPE, FGF22 binding, PglD DTNB)
S=C1NC2(CCCCC2)N=C1c1ccccc1	none (no result: DENV2 CPE, FGF22 binding, PglD DTNB, Statin myotox sup)
CC(C)(C)NC(=S)N/N=C\c1ccc(-c2ccc([N+](=O)[O-])cc2)o1	Xi reactivation 66 (no result: E-selectin induc)
COc1cccc(NC(=O)c2ccc(OC(F)(F)F)cc2)c1	E-selectin induc 42
CS(=O)(=O)c1ccc2nc(NC(=O)CCN3C(=O)c4ccccc4C3=O)sc2c1	FGF22 binding 43 (no result: PglD DTNB)
N#C[C@H]1[C@@H](c2ccc(C3=CCCC3)cc2)[C@@H](CO)N1C(=O)C1CCCC1	DENV2 CPE 72
C[C@H](CO)N1C[C@H](C)[C@@H](CN(C)Cc2ccc(Cl)c(Cl)c2)Oc2c(NC(=O)CCCCCC(=O)Nc3ccccc3N)cccc2C1=O	E-selectin induc 324 (no result: PglD DTNB, Statin myotox sup)
C[C@H]1CN([C@@H](C)CO)C(=O)Cc2cc(NS(=O)(=O)c3ccc(F)cc3)ccc2O[C@@H]1CN(C)Cc1ccc2c(c1)OCO2	Statin myotox sup 124
CCCN1C[C@@H](C)[C@H](OC)CN(C)C(=O)c2ccc(NC(=O)Nc3c(C)noc3C)cc2OC[C@@H]1C	DENV2 CPE 22.4
O=C(N[C@@H](Cc1c[nH]c2ccccc12)C(=O)O)c1ccc(Cl)cc1	FGF22 binding 43.7 (no result: PglD DTNB)
CCS(=O)(=O)N1CCC2(CC1)CN(C(=O)c1ccc(F)cc1)[C@@H](CO)c1c2c2ccc(OC)cc2n1C	DENV2 CPE 24.2 (no result: PglD DTNB, Statin myotox sup)
CCOC(=O)c1ccc(NC(=O)NC(C)C2CCCO2)cc1 (configuration not stated)	none (no result: DENV2 CPE, E-selectin induc, FGF22 binding, Xi reactivation)
COc1cccc(C2(c3cccc(OC)c3)CC2C(=O)Nc2ccc(F)cc2)c1 (configuration not stated)	DENV2 CPE 32 (no result: Statin myotox sup)
CC(C)(C)N1CC(C(=O)Nc2cccc(Cl)c2Cl)CC1=O (configuration not stated)	none
Cc1ccc(NC(=O)c2cccs2)cc1[N+](=O)[O-]	FGF22 binding 44 (no result: E-selectin induc, PglD DTNB, Statin myotox sup)
CC(=O)NC1=NC(=O)/C(=C/c2cn(C(C)=O)nc2-c2ccccc2)S1	FGF22 binding 44 (no result: DENV2 CPE, E-selectin induc, PglD DTNB, Statin myotox sup)
C[C@H](CO)N1C[C@H](C)[C@H](CN(C)S(=O)(=O)c2cccs2)Oc2ncccc2C1=O	DENV2 CPE 37
Cc1nn(CCS(=O)(=O)c2ccc(Cl)cc2)c(C)c1Br	E-selectin induc 78 (no result: Statin myotox sup)
CO[C@@H]1CN(C)C(=O)c2ccc(NC(=O)c3ccc(Oc4ccccc4)cc3)cc2OC[C@H](C)NC[C@@H]1C	DENV2 CPE inconclusive
COc1ccc(NS(=O)(=O)c2cccc(C(=O)OCC(=O)Nc3cc(C)on3)c2)cc1	none (no result: DENV2 CPE, E-selectin induc, FGF22 binding, Xi reactivation)
Cc1ccc(NC(=O)c2ccco2)c([N+](=O)[O-])c1	FGF22 binding 43.5 (no result: E-selectin induc, PglD DTNB, Statin myotox sup)
CN1CCCCN2[C@H](CO)[C@H](c3ccc(-c4ccc(F)cc4)cc3)[C@H]2C1	none (no result: DENV2 CPE, FGF22 binding)
CC(C)NC(=O)Nc1cccc2c1O[C@H](CN(C)Cc1ccc(Cl)c(Cl)c1)[C@@H](C)CN([C@@H](C)CO)C2=O	E-selectin induc 52.6
Cc1ccc(S(=O)(=O)Nc2ccc3c(c2)C(=O)N([C@H](C)CO)C[C@@H](C)[C@H](CN(C)C(=O)NC2CCCCC2)O3)cc1	DENV2 CPE 41
CCNC(=O)C[C@H]1CC[C@@H]2[C@H](COc3ccc(NC(=O)NC(C)C)cc3C(=O)N2C)O1	DENV2 CPE 40.9
CN1C(=O)c2cc(NC(=O)C3CCC3)ccc2OC[C@@H]2O[C@H](CC(=O)NCCc3ccncc3)CC[C@H]21	none (no result: PglD DTNB, Statin myotox sup)
C[C@H](CO)N1C[C@H](C)[C@H](CN(C)Cc2ccccc2)Oc2ccc(NS(=O)(=O)c3cn(C)cn3)cc2C1=O	none
C[C@@H]1CN([C@@H](C)CO)C(=O)c2cc(NC(=O)C3CC3)ccc2O[C@@H]1CN(C)Cc1ccc(C(F)(F)F)cc1	none
OC[C@@H]1[C@@H](c2ccccc2)C2(CN(Cc3nccs3)C2)N1Cc1cccnc1	DENV2 CPE 84 (no result: PglD DTNB, Statin myotox sup)
COc1ccc(NC(=O)C(C2CC2)n2c(=O)c(-c3cc4ccccc4[nH]3)nc3ccccc32)cc1 (configuration not stated)	none (no result: PglD DTNB, Statin myotox sup)
COc1cccc(NC(=O)C(c2ccccc2)N2CCN(c3ccccn3)CC2)c1 (configuration not stated)	none (no result: DENV2 CPE, PglD DTNB, Statin myotox sup)
O=C(C[C@H]1CC[C@@H]2[C@H](COC[C@@H](O)CN2C(=O)Nc2ccc(Cl)c(Cl)c2)O1)NCc1ccc(Cl)c(Cl)c1	none
O=C(NCc1ccccc1F)Nc1nnc([C@H]2C[C@H](O)[C@@H](CO)O2)s1	none
CC(C)NC(=O)Nc1ccc2c(c1)CC(=O)N([C@@H](C)CO)C[C@@H](C)[C@@H](CN(C)Cc1ccc(C(=O)O)cc1)O2	DENV2 CPE inconclusive
C[C@H]1CN([C@@H](C)CO)C(=O)c2cc(NS(=O)(=O)c3cccs3)ccc2O[C@H]1CN(C)C(=O)NC1CCCCC1	DENV2 CPE inconclusive (no result: E-selectin induc)
COc1cc(NC(=S)N2CCN(C(=O)C3CCCO3)CC2)c(OC)cc1Cl (configuration not stated)	FGF22 binding 43.9 (no result: E-selectin induc, PglD DTNB, Statin myotox sup)
